In ChEMBL document CHEMBL1151773, “Synthesis and biological evaluation of amide derivatives of (5,6-dimethoxy-2,3-dihydro-1H-inden-1-yl)acetic acid as anti-inflammatory agents with reduced gastrointestinal ulcerogenecity” (Eur J Med Chem, 2008):

How the values were obtained:
Rattus norvegicus [1] = test: Antiinflammatory activity in Wistar rat assessed as inhibition of carrageenan-induced hind paw edema volume at 100 mg/kg, po administered 60 mins before carrageenan challenge after 3 hrs relative to control; format: functional
Rattus norvegicus [2] = test: Antiinflammatory activity in Wistar rat assessed as inhibition of carrageenan-induced hind paw edema volume at 100 mg/kg, po administered 60 mins before carrageenan challenge after 4 hrs relative to control; format: functional
Rattus norvegicus [3] = test: Antiinflammatory activity in Wistar rat assessed as inhibition of carrageenan-induced hind paw edema volume at 100 mg/kg, po administered 60 mins before carrageenan challenge after 6 hrs relative to control; format: functional
Rattus norvegicus [4] = test: Antiinflammatory activity in Wistar rat assessed as inhibition of carrageenan-induced hind paw edema volume at 100 mg/kg, po administered 60 mins before carrageenan challenge after 1 hr relative to control; format: functional
Rattus norvegicus [5] = test: Antipyretic activity in Wistar rat assessed as change in LPS-induced rectal temperature at 100 mg/kg, po administered 30 mins before LPS challenge after 1 hr; format: functional
Procedure, shortened: (§1)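 Adult female Wistar rats, 170±20 g, fasted 24 h, dosed orally at 09:00; 30 min later E. coli 0111:B4 phenol-extracted LPS in apyrogenic saline given i.p. Rectal temperature by telethermometer probe just before and 1–7 h hourly after LPS; temperature index calculated from these readings. n = 6.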

Rattus norvegicus [6] = test: Antiarthritic activity in Albino rat assessed as inhibition of Freund's complete adjuvant-induced paw volume at 100 mg/kg, po administered for 14 days daily once starting a day before adjuvant challenge measured on day 3; format: functional
Procedure, shortened: (§2)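 Female albino rats, 160±10 g, six per group, dosed orally once daily for 14 days starting the day before 0.1 ml Freund's complete adjuvant into the right hind paw subplantar surface. Both hind paw volumes, measured up to a mark at the lateral malleolus, taken before and daily after adjuvant.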

Rattus norvegicus [7] = test: Antipyretic activity in Wistar rat assessed as change in LPS-induced rectal temperature at 100 mg/kg, po administered 30 mins before LPS challenge after 2 hrs; format: functional; procedure, shortened: as §1
Rattus norvegicus [8] = test: Antipyretic activity in Wistar rat assessed as change in LPS-induced rectal temperature at 100 mg/kg, po administered 30 mins before LPS challenge after 6 hrs; format: functional; procedure, shortened: as §1
Mus musculus [9] = test: Analgesic activity in Swiss albino mouse assessed as inhibition of acetic acid-induced writhing at 100 mg/kg, po administered 60 mins before acetic acid challenge after 5 to 15 mins relative to control; format: functional
Procedure, shortened: (§3)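 Female Swiss albino mice, 20±5 g, fasted overnight with free water access, dosed orally; 1 h later injected i.p. with 1% v/v acetic acid at 0.1 ml/10 g. Writhes (full hind-limb extension) counted for 15 min, starting 5 min after injection; only animals giving 20 or more writhes used. % inhibition = 100(1−Wt/Wc) vs control group mean; six animals per group.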

Rattus norvegicus [10] = test: Antiarthritic activity in Albino rat assessed as inhibition of Freund's complete adjuvant-induced paw volume at 100 mg/kg, po administered for 14 days daily once starting a day before adjuvant challenge measured on day 13; format: functional; procedure, shortened: as §2
Rattus norvegicus [11] = test: Toxicity in Wistar rat assessed as mortality at up to 1000 mg/kg, po after 24 hrs; format: organism-based; parameters: dose 1000 mg/kg, route oral; details: in vivo
Rattus norvegicus [12] = test: Gastrointestinal toxicity in Wistar rat assessed as ulcer index at 100 mg/kg, po after 14 days; format: organism-based; parameters: dose 100 mg/kg, route oral; details: in vivo, 336 h
Procedure, shortened: (§4)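 Gastric mucosa examined for ulceration at post-mortem of female albino rats sacrificed at the end of the 14-day once-daily oral dosing in the Freund's adjuvant arthritis study; ulcer index scored per animal. Mean ± SEM, n = 6.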

Rattus norvegicus [13] = test: Antipyretic activity in Wistar rat assessed as change in LPS-induced rectal temperature at 100 mg/kg, po administered 30 mins before LPS challenge after 7 hrs; format: functional; procedure, shortened: as §1
Rattus norvegicus [14] = test: Antiinflammatory activity in Wistar rat assessed as inhibition of carrageenan-induced hind paw edema volume at 100 mg/kg, po administered 60 mins before carrageenan challenge after 24 hrs relative to control; format: functional
Rattus norvegicus [15] = test: Antiarthritic activity in Albino rat assessed as inhibition of Freund's complete adjuvant-induced paw volume at 100 mg/kg, po administered for 14 days daily once starting a day before adjuvant challenge measured on day 8; format: functional; procedure, shortened: as §2
Rattus norvegicus [16] = test: Antipyretic activity in Wistar rat assessed as change in LPS-induced rectal temperature at 100 mg/kg, po administered 30 mins before LPS challenge after 5 hrs; format: functional; procedure, shortened: as §1
Rattus norvegicus [17] = test: Antiarthritic activity in Freund's complete adjuvant challenged Albino rat model assessed as change in body weight at 100 mg/kg, po administered for 14 days daily once starting a day before adjuvant challenge; format: functional; details: 336 h, read-out: INH
Rattus norvegicus [18] = test: Antipyretic activity in Wistar rat assessed as change in LPS-induced rectal temperature at 100 mg/kg, po administered 30 mins before LPS challenge after 3 hrs; format: functional; procedure, shortened: as §1
Rattus norvegicus [19] = test: Antiinflammatory activity in po dosed Wistar rat assessed as inhibition of carrageenan-induced hind paw edema volume administered 60 mins before carrageenan challenge; format: functional
Rattus norvegicus [20] = test: Antipyretic activity in Wistar rat assessed as change in LPS-induced rectal temperature at 100 mg/kg, po administered 30 mins before LPS challenge after 4 hrs; format: functional; procedure, shortened: as §1
Rattus norvegicus [21] = test: Antiinflammatory activity in Wistar rat assessed as inhibition of carrageenan-induced hind paw edema volume at 100 mg/kg, po administered 60 mins before carrageenan challenge after 2 hrs relative to control; format: functional
Rattus norvegicus [22] = test: Gastrointestinal toxicity in Wistar rat assessed as ulcer index at 100 mg/kg, po after 6 hrs; format: organism-based; parameters: dose 100 mg/kg, route oral; details: in vivo
Procedure, shortened: (§5)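 Female Wistar rats, 175±25 g, fasted 24 h, dosed orally once; sacrificed 6 h later by cervical dislocation. Stomach opened along greater curvature, saline-washed, mucosa inspected with a hand lens. Lesions graded I (edema/hyperemia/petechiae), II (hemorrhagic lesions with small erosions), III (deep ulcers); UI = nI + 2nII + 3nIII. Mean ± SEM, n = 6.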

Rattus norvegicus [23] = test: Antipyretic activity in Wistar rat assessed as change in LPS-induced rectal temperature at 10 mg/kg, po administered 30 mins before LPS challenge after 3 hrs; format: functional; procedure, shortened: as §1
Rattus norvegicus [24] = test: Antiarthritic activity in Freund's complete adjuvant challenged Albino rat model assessed as change in body weight at 10 mg/kg, po administered for 14 days daily once starting a day before adjuvant challenge; format: functional; details: 336 h, read-out: INH
Rattus norvegicus [25] = test: Antiarthritic activity in Albino rat assessed as inhibition of Freund's complete adjuvant-induced paw volume at 10 mg/kg, po administered for 14 days daily once starting a day before adjuvant challenge measured on day 8; format: functional; procedure, shortened: as §2
Rattus norvegicus [26] = test: Gastrointestinal toxicity in Wistar rat assessed as ulcer index at 30 mg/kg, po after 6 hrs; format: organism-based; parameters: dose 30 mg/kg, route oral; details: in vivo; procedure, shortened: as §5
Mus musculus [27] = test: Analgesic activity in Swiss albino mouse assessed as inhibition of acetic acid-induced writhing at 10 mg/kg, po administered 60 mins before acetic acid challenge after 5 to 15 mins relative to control; format: functional; procedure, shortened: as §3
Rattus norvegicus [28] = test: Antipyretic activity in Wistar rat assessed as change in LPS-induced rectal temperature at 10 mg/kg, po administered 30 mins before LPS challenge after 2 hrs; format: functional; procedure, shortened: as §1
Rattus norvegicus [29] = test: Antiarthritic activity in Albino rat assessed as inhibition of Freund's complete adjuvant-induced paw volume at 10 mg/kg, po administered for 14 days daily once starting a day before adjuvant challenge measured on day 13; format: functional; procedure, shortened: as §2
Rattus norvegicus [30] = test: Antipyretic activity in Wistar rat assessed as change in LPS-induced rectal temperature at 10 mg/kg, po administered 30 mins before LPS challenge after 4 hrs; format: functional; procedure, shortened: as §1
Rattus norvegicus [31] = test: Antiinflammatory activity in Wistar rat assessed as inhibition of carrageenan-induced hind paw edema volume at 10 mg/kg, po administered 60 mins before carrageenan challenge after 6 hrs relative to control; format: functional
Rattus norvegicus [32] = test: Antipyretic activity in Wistar rat assessed as change in LPS-induced rectal temperature at 10 mg/kg, po administered 30 mins before LPS challenge after 7 hrs; format: functional; procedure, shortened: as §1
Rattus norvegicus [33] = test: Antiinflammatory activity in Wistar rat assessed as inhibition of carrageenan-induced hind paw edema volume at 10 mg/kg, po administered 60 mins before carrageenan challenge after 4 hrs relative to control; format: functional
Procedure, shortened: (§6)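 Female Wistar rats (170± 20 g), fasted overnight, n=6 per group; dosed orally, then 0.1 ml of 1% carrageenan injected subplantar into right hind paw 1 h later.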

Rattus norvegicus [34] = test: Antiinflammatory activity in Wistar rat assessed as inhibition of carrageenan-induced hind paw edema volume at 10 mg/kg, po administered 60 mins before carrageenan challenge after 24 hrs relative to control; format: functional
Rattus norvegicus [35] = test: Antipyretic activity in Wistar rat assessed as change in LPS-induced rectal temperature at 10 mg/kg, po administered 30 mins before LPS challenge after 5 hrs; format: functional; procedure, shortened: as §1
Rattus norvegicus [36] = test: Antiinflammatory activity in Wistar rat assessed as inhibition of carrageenan-induced hind paw edema volume at 10 mg/kg, po administered 60 mins before carrageenan challenge after 1 hr relative to control; format: functional; procedure, shortened: as §6
Rattus norvegicus [37] = test: Antiinflammatory activity in Wistar rat assessed as inhibition of carrageenan-induced hind paw edema volume at 10 mg/kg, po administered 60 mins before carrageenan challenge after 3 hrs relative to control; format: functional; procedure, shortened: as §6
Rattus norvegicus [38] = test: Antipyretic activity in Wistar rat assessed as change in LPS-induced rectal temperature at 10 mg/kg, po administered 30 mins before LPS challenge after 1 hr; format: functional; procedure, shortened: as §1
Rattus norvegicus [39] = test: Gastrointestinal toxicity in Wistar rat assessed as ulcer index at 1 mg/kg, po after 14 days; format: organism-based; parameters: route oral; details: in vivo, 336 h; procedure, shortened: as §4
Rattus norvegicus [40] = test: Antipyretic activity in Wistar rat assessed as change in LPS-induced rectal temperature at 10 mg/kg, po administered 30 mins before LPS challenge after 6 hrs; format: functional; procedure, shortened: as §1
Rattus norvegicus [41] = test: Antiarthritic activity in Albino rat assessed as inhibition of Freund's complete adjuvant-induced paw volume at 10 mg/kg, po administered for 14 days daily once starting a day before adjuvant challenge measured on day 3; format: functional; procedure, shortened: as §2
Rattus norvegicus [42] = species: Rattus norvegicus; test: animal or person; details: Wistar, po, read-out: INH

Compound COc1cc2c(cc1OC)C(CC(=O)NC1CCCCC1)CC2 (configuration not stated) has an inhibition in vivo at 100 mg/kg (Rattus norvegicus [1]) of 49.3%, an inhibition in vivo at 100 mg/kg (Rattus norvegicus [2]) of 50% and an inhibition in vivo at 100 mg/kg (Rattus norvegicus [3]) of 48.1%. It also gave an inhibition in vivo at 100 mg/kg (Rattus norvegicus [4]) of 50%, an Activity (Rattus norvegicus [5]) of -0.33 °C and an inhibition in vivo at 100 mg/kg (Rattus norvegicus [6]) of 29%. The Activity (Rattus norvegicus [7]) was -1.26 °C, the Activity (Rattus norvegicus [8]) was 0.45 °C and the inhibition in vivo at 100 mg/kg (Mus musculus [9]) was 44.7%. For the same compound, the inhibition in vivo at 100 mg/kg (Rattus norvegicus [10]) was 33.3%, the Activity (Rattus norvegicus [11]) was “Non-toxic” and the UI (Rattus norvegicus [12]) was 0. For the same compound, the Activity (Rattus norvegicus [13]) was 0.43 °C, the inhibition in vivo at 100 mg/kg (Rattus norvegicus [14]) was 53.3% and the inhibition in vivo at 100 mg/kg (Rattus norvegicus [15]) was 31.8%. It also gave an Activity (Rattus norvegicus [16]) of 0.51 °C, an inhibition in vivo at 100 mg/kg (Rattus norvegicus [17]) of 6.84 g and an Activity (Rattus norvegicus [18]) of -0.67 °C. The ED30 (Rattus norvegicus [19]) was 20 mg/kg, the Activity (Rattus norvegicus [20]) was 0.05 °C and the inhibition in vivo at 100 mg/kg (Rattus norvegicus [21]) was 56%. For the same compound, the UI (Rattus norvegicus [22]) was 0.

Work on COc1ccc2c(c1)c(CC(=O)O)c(C)n2C(=O)c1ccc(Cl)cc1 [INDOMETHACIN] yielded an Activity (Rattus norvegicus [23]) of -0.11 °C, an inhibition in vivo at 10 mg/kg (Rattus norvegicus [24]) of 5.68 g and an inhibition in vivo at 10 mg/kg (Rattus norvegicus [25]) of 43.9%. For the same compound, the UI (Rattus norvegicus [26]) was 31.37, the inhibition in vivo at 10 mg/kg (Mus musculus [27]) was 51.5% and the Activity (Rattus norvegicus [28]) was -1.03 °C. The inhibition in vivo at 10 mg/kg (Rattus norvegicus [29]) was 46.5%, the Activity (Rattus norvegicus [30]) was 0.22 °C and the inhibition in vivo at 10 mg/kg (Rattus norvegicus [31]) was 48.1%. It also gave an Activity (Rattus norvegicus [32]) of 0.55 °C, an inhibition in vivo at 10 mg/kg (Rattus norvegicus [33]) of 57.8% and an inhibition in vivo at 10 mg/kg (Rattus norvegicus [34]) of 13.3%. It also gave an Activity (Rattus norvegicus [35]) of 0.3 °C, an inhibition in vivo at 10 mg/kg (Rattus norvegicus [36]) of 50% and an inhibition in vivo at 10 mg/kg (Rattus norvegicus [37]) of 65.2%. It also gave an Activity (Rattus norvegicus [38]) of -0.39 °C, a UI (Rattus norvegicus [39]) of 72 and an Activity (Rattus norvegicus [40]) of 0.35 °C. The inhibition in vivo at 10 mg/kg (Rattus norvegicus [41]) was 37.5% and the inhibition in vivo at 10 mg/kg (Rattus norvegicus [42]) was 58%.
